# Reference: ChEMBL document CHEMBL1158358, “Synthesis, antimicrobial and cytotoxic activities of some 5-arylidene-4-thioxo-thiazolidine-2-ones” (Eur J Med Chem, 2009)
# Legend:
# Assay type in all cases: functional
# Staphylococcus aureus [1] = assay: Antimicrobial activity against multidrug-resistant Staphylococcus aureus H.C. 21141 isolate after 20 hrs by twofold serial dilution technique; details: H.C. 21141, 20 h
# Summary of the method: (§1)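 Twofold serial dilution MIC in agar plates against Gram-positive strains and multidrug-resistant clinical isolates. Inoculum applied was 10⁵ CFU/plate. Plates with culture medium plus DMSO served as negative control. MIC was read after incubation at 35 °C for 20 h.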
# NCI-H292 [2] = assay: Cytotoxicity against human NCI-H292 cells at 1.25 ug/mL after 72 hrs by MTT assay; details: NCI-H292, 72 h, read-out: GI
# Summary of the method: (§2)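 MTT antiproliferative assay. Cells were diluted to 10⁵ cells/mL in 96-well plates and preincubated for 24 h at 37 °C in humid 5% CO₂. Compounds or vincristine (reference) were then added. Formazan was dissolved and OD read at 540 nm, compared with medium-only control cells. Run in triplicate.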
# Staphylococcus aureus [3] = assay: Antimicrobial activity against Staphylococcus aureus UFPEDA 01 after 20 hrs by twofold serial dilution technique; details: UFPEDA 01, 20 h; summary of the method: as §1
# Escherichia coli = assay: Antimicrobial activity against Escherichia coli UFPEDA 224 at 300 ug/disk after 24 hrs by disk diffusion method; details: UFPEDA 224, 24 h, read-out: IZ
# Summary of the method: (§3)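 Preliminary screen by disk diffusion. Paper disks (6 mm) holding 300 µg of compound were placed on agar plates inoculated with a standardized microbial suspension. DMSO-only disks served as negative controls. A mean inhibition zone below 7 mm was scored as no sensitivity. Values are means, n = 3.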
# Staphylococcus aureus [4] = assay: Antimicrobial activity against multidrug-resistant Staphylococcus aureus H.C. 20981 isolate after 20 hrs by twofold serial dilution technique; details: H.C. 20981, 20 h; summary of the method: as §1
# Staphylococcus aureus [5] = assay: Antimicrobial activity against multidrug-resistant Staphylococcus aureus H.C. 20489 isolate after 20 hrs by twofold serial dilution technique; details: H.C. 20489, 20 h; summary of the method: as §1
# Staphylococcus aureus [6] = assay: Antimicrobial activity against multidrug-resistant Staphylococcus aureus H.C. 20905 isolate after 20 hrs by twofold serial dilution technique; details: H.C. 20905, 20 h; summary of the method: as §1
# Candida albicans [7] = assay: Antimicrobial activity against Candida albicans UFPEDA 1007 after 48 hrs by twofold serial dilution technique; details: UFPEDA 1007, 48 h
# Summary of the method: (§4)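 MIC was determined by twofold serial dilution. Bacteria were tested in plates at 10⁵ CFU/plate and read after 20 h. C. albicans was tested in tubes at 10³ CFU/tube and read after 48 h. All incubations were at 35 °C. Medium plus DMSO served as the negative control.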
# NCI-H292 [8] = assay: Cytotoxicity against human NCI-H292 cells at 10 ug/mL after 72 hrs by MTT assay; details: NCI-H292, 72 h, read-out: GI; summary of the method: as §2
# Serratia marcescens = assay: Antimicrobial activity against Serratia marcescens UFPEDA 398 at 300 ug/disk after 24 hrs by disk diffusion method; details: UFPEDA 398, 24 h, read-out: IZ; summary of the method: as §3
# HEp-2 [9] = assay: Cytotoxicity against human Hep2 cells at 5 ug/mL after 72 hrs by MTT assay; details: HEp-2, 72 h, read-out: GI; summary of the method: as §2
# Staphylococcus aureus [10] = assay: Antimicrobial activity against multidrug-resistant Staphylococcus aureus H.C. 21036 isolate after 20 hrs by twofold serial dilution technique; details: H.C. 21036, 20 h; summary of the method: as §1
# Staphylococcus aureus [11] = assay: Antimicrobial activity against Staphylococcus aureus UFPEDA 01 at 300 ug/disk after 24 hrs by disk diffusion method; details: UFPEDA 01, 24 h, read-out: IZ; summary of the method: as §3
# HEp-2 [12] = assay: Cytotoxicity against human Hep2 cells at 1.25 ug/mL after 72 hrs by MTT assay; details: HEp-2, 72 h, read-out: GI; summary of the method: as §2
# Enterococcus faecalis [13] = assay: Antimicrobial activity against Enterococcus faecalis UFPEDA 138 after 20 hrs by twofold serial dilution technique; details: UFPEDA 138, 20 h; summary of the method: as §4
# Enterococcus faecalis [14] = assay: Antimicrobial activity against multidrug-resistant Enterococcus faecalis H.C. 24962 isolate after 20 hrs by twofold serial dilution technique; details: H.C. 24962, 20 h; summary of the method: as §1
# Staphylococcus [15] = assay: Antimicrobial activity against coagulase-negative Staphylococcus H.A.M. 338 isolate after 20 hrs by twofold serial dilution technique; details: H.A.M. 338, 20 h; summary of the method: as §4
# HEp-2 [16] = assay: Cytotoxicity against human Hep2 cells at 2.5 ug/mL after 72 hrs by MTT assay; details: HEp-2, 72 h, read-out: GI; summary of the method: as §2
# Enterococcus faecalis [17] = assay: Antimicrobial activity against Enterococcus faecalis UFPEDA 138 at 300 ug/disk after 24 hrs by disk diffusion method; details: UFPEDA 138, 24 h, read-out: IZ; summary of the method: as §3
# Enterococcus faecalis [18] = assay: Antimicrobial activity against multidrug-resistant Enterococcus faecalis H.C. 21944 isolate after 20 hrs by twofold serial dilution technique; details: H.C. 21944, 20 h; summary of the method: as §1
# Bacillus subtilis [19] = assay: Antimicrobial activity against Bacillus subtilis UFPEDA 16 after 20 hrs by twofold serial dilution technique; details: UFPEDA 16, 20 h; summary of the method: as §4
# [20] = system: Mycolicibacterium smegmatis; assay: Antimicrobial activity against Mycobacterium smegmatis UFPEDA 71 at 300 ug/disk after 24 hrs by disk diffusion method; details: UFPEDA 71, 24 h, read-out: IZ; summary of the method: as §3
# Staphylococcus aureus [21] = assay: Antimicrobial activity against multidrug-resistant Staphylococcus aureus H.C. 20794 isolate after 20 hrs by twofold serial dilution technique; details: H.C. 20794, 20 h; summary of the method: as §1
# Enterococcus faecalis [22] = assay: Antimicrobial activity against multidrug-resistant Enterococcus faecalis H.C. 24708 isolate after 20 hrs by twofold serial dilution technique; details: H.C. 24708, 20 h; summary of the method: as §1
# NCI-H292 [23] = assay: Cytotoxicity against human NCI-H292 cells at 5 ug/mL after 72 hrs by MTT assay; details: NCI-H292, 72 h, read-out: GI; summary of the method: as §2
# [24] = system: Mycolicibacterium smegmatis; assay: Antimicrobial activity against Mycobacterium smegmatis UFPEDA 71 after 20 hrs by twofold serial dilution technique; details: UFPEDA 71, 20 h; summary of the method: as §4
# Micrococcus luteus [25] = assay: Antimicrobial activity against Micrococcus luteus UFPEDA 06 at 300 ug/disk after 24 hrs by disk diffusion method; details: UFPEDA 06, 24 h, read-out: IZ; summary of the method: as §3
# NCI-H292 [26] = assay: Cytotoxicity against human NCI-H292 cells at 2.5 ug/mL after 72 hrs by MTT assay; details: NCI-H292, 72 h, read-out: GI; summary of the method: as §2
# Micrococcus luteus [27] = assay: Antimicrobial activity against Micrococcus luteus UFPEDA 06 after 20 hrs by twofold serial dilution technique; details: UFPEDA 06, 20 h; summary of the method: as §4
# Bacillus subtilis [28] = assay: Antimicrobial activity against Bacillus subtilis UFPEDA 16 at 300 ug/disk after 24 hrs by disk diffusion method; details: UFPEDA 16, 24 h, read-out: IZ; summary of the method: as §3
# Pseudomonas aeruginosa = assay: Antimicrobial activity against Pseudomonas aeruginosa UFPEDA 39 at 300 ug/disk after 24 hrs by disk diffusion method; details: UFPEDA 39, 24 h, read-out: IZ; summary of the method: as §3
# Candida albicans [29] = assay: Antimicrobial activity against Candida albicans UFPEDA 1007 at 300 ug/disk after 48 hrs by disk diffusion method; details: UFPEDA 1007, 48 h, read-out: IZ; summary of the method: as §3
# HEp-2 [30] = assay: Cytotoxicity against human Hep2 cells at 10 ug/mL after 72 hrs by MTT assay; details: HEp-2, 72 h, read-out: GI; summary of the method: as §2
# Staphylococcus [31] = assay: Antimicrobial activity against coagulase-negative Staphylococcus H.A.M. 278 isolate after 20 hrs by twofold serial dilution technique; details: H.A.M. 278, 20 h; summary of the method: as §4
# Enterococcus faecalis [32] = assay: Antimicrobial activity against multidrug-resistant Enterococcus faecalis H.C. 21752 isolate after 20 hrs by twofold serial dilution technique; details: H.C. 21752, 20 h; summary of the method: as §1
Compound,MIC (Staphylococcus aureus [1]) [µg/mL],inhibition of growth at 1.25 µg/mL (NCI-H292 [2]) [%],MIC (Staphylococcus aureus [3]) [µg/mL],zone of inhibition at 300 µg/disc (Escherichia coli) [mm],MIC (Staphylococcus aureus [4]) [µg/mL],MIC (Staphylococcus aureus [5]) [µg/mL],MIC (Staphylococcus aureus [6]) [µg/mL],MIC (Candida albicans [7]) [µg/mL],inhibition of growth at 10 µg/mL (NCI-H292 [8]) [%],zone of inhibition at 300 µg/disc (Serratia marcescens) [mm],inhibition of growth at 5 µg/mL (HEp-2 [9]) [%],MIC (Staphylococcus aureus [10]) [µg/mL],zone of inhibition at 300 µg/disc (Staphylococcus aureus [11]) [mm],inhibition of growth at 1.25 µg/mL (HEp-2 [12]) [%],MIC (Enterococcus faecalis [13]) [µg/mL],MIC (Enterococcus faecalis [14]) [µg/mL],MIC (Staphylococcus [15]) [µg/mL],inhibition of growth at 2.5 µg/mL (HEp-2 [16]) [%],zone of inhibition at 300 µg/disc (Enterococcus faecalis [17]) [mm],MIC (Enterococcus faecalis [18]) [µg/mL],other results
O=C1NC(=S)/C(=C/c2ccc(Cl)cc2Cl)S1,4,12.1,2,< 7,2,2,2,32,38.4,< 7,20,8,23,6.83,16,8,2,15.3,18,4,MIC (Bacillus subtilis [19]): 2 µg/mL; zone of inhibition at 300 µg/disc [20]: 19 mm; MIC (Staphylococcus aureus [21]): 2 µg/mL; MIC (Enterococcus faecalis [22]): 8 µg/mL; inhibition of growth at 5 µg/mL (NCI-H292 [23]): 29.3%; MIC [24]: 4 µg/mL; zone of inhibition at 300 µg/disc (Micrococcus luteus [25]): 24 mm; inhibition of growth at 2.5 µg/mL (NCI-H292 [26]): 14.7%; MIC (Micrococcus luteus [27]): 8 µg/mL; zone of inhibition at 300 µg/disc (Bacillus subtilis [28]): 24 mm; zone of inhibition at 300 µg/disc (Pseudomonas aeruginosa): < 7 mm; zone of inhibition at 300 µg/disc (Candida albicans [29]): 15 mm; inhibition of growth at 10 µg/mL (HEp-2 [30]): 24.8%; MIC (Staphylococcus [31]): 4 µg/mL; MIC (Enterococcus faecalis [32]): 4 µg/mL
O=C1NC(=S)/C(=C/c2cc(Cl)cc(Cl)c2Cl)S1,2,14.2,4,< 7,2,2,2,64,40.5,< 7,22.8,2,16,12.6,2,4,2,21.8,19,4,MIC (Bacillus subtilis [19]): 2 µg/mL; zone of inhibition at 300 µg/disc [20]: < 7 mm; MIC (Staphylococcus aureus [21]): 2 µg/mL; MIC (Enterococcus faecalis [22]): 4 µg/mL; inhibition of growth at 5 µg/mL (NCI-H292 [23]): 39.7%; MIC [24]: 32 µg/mL; zone of inhibition at 300 µg/disc (Micrococcus luteus [25]): 21 mm; inhibition of growth at 2.5 µg/mL (NCI-H292 [26]): 33%; MIC (Micrococcus luteus [27]): 4 µg/mL; zone of inhibition at 300 µg/disc (Bacillus subtilis [28]): < 7 mm; zone of inhibition at 300 µg/disc (Pseudomonas aeruginosa): < 7 mm; zone of inhibition at 300 µg/disc (Candida albicans [29]): < 7 mm; inhibition of growth at 10 µg/mL (HEp-2 [30]): 23.5%; MIC (Staphylococcus [31]): 2 µg/mL; MIC (Enterococcus faecalis [32]): 4 µg/mL
